Each block holds one compound with its values, some of them ahead of it.
How the values were obtained:
[1] = Lipophilicity, log D of the compound at pH 7.4; type: physicochemical; settings: buffer
Blood = assay: Biodistribution in Balb/c mouse blood at 1.37 MBq, iv up to 30 mins by gamma counter; type: ADME, organism-based; settings: in vivo, 0.5 h
Heart = assay: Biodistribution in Balb/c mouse heart at 1.37 MBq, iv up to 30 mins by gamma counter; type: ADME, organism-based; settings: in vivo, 0.5 h
Lung = assay: Biodistribution in Balb/c mouse lungs at 1.37 MBq, iv up to 30 mins by gamma counter; type: ADME, organism-based; settings: in vivo, 0.5 h
Liver = assay: Biodistribution in Balb/c mouse liver at 1.37 MBq, iv up to 30 mins by gamma counter; type: ADME, organism-based; settings: in vivo, 0.5 h
Spleen = assay: Biodistribution in Balb/c mouse spleen at 1.37 MBq, iv up to 30 mins by gamma counter; type: ADME, organism-based; settings: in vivo, 0.5 h
Kidney [2] = assay: Biodistribution in Balb/c mouse kidneys at 1.37 MBq, iv up to 30 mins by gamma counter; type: ADME, organism-based; settings: in vivo, 0.5 h
Mus musculus [3] = assay: Biodistribution in Balb/c mouse adrenals at 1.37 MBq, iv up to 30 mins by gamma counter; type: ADME, organism-based, Adrenal tissue; settings: in vivo, 0.5 h
Stomach = assay: Biodistribution in Balb/c mouse stomach at 1.37 MBq, iv up to 30 mins by gamma counter; type: ADME, organism-based; settings: in vivo, 0.5 h
Mus musculus [4] = assay: Biodistribution in Balb/c mouse small intestine at 1.37 MBq, iv up to 30 mins by gamma counter; type: ADME, organism-based; settings: in vivo, 0.5 h
Mus musculus [5] = assay: Biodistribution in Balb/c mouse large intestine at 1.37 MBq, iv up to 30 mins by gamma counter; type: ADME, organism-based; settings: in vivo, 0.5 h
Urinary bladder [6] = assay: Biodistribution in Balb/c mouse bladder at 1.37 MBq, iv up to 30 mins by gamma counter; type: ADME, organism-based; settings: in vivo, 0.5 h
Thyroid gland [7] = assay: Biodistribution in Balb/c mouse thyroid at 1.37 MBq, iv up to 30 mins by gamma counter; type: ADME, organism-based; settings: in vivo, 0.5 h
Bone = assay: Biodistribution in Balb/c mouse bone at 1.37 MBq, iv up to 30 mins by gamma counter; type: ADME, organism-based, Bone element; settings: in vivo, 0.5 h
Mus musculus [8] = assay: Biodistribution in Balb/c mouse skeletal muscle at 1.37 MBq, iv up to 30 mins by gamma counter; type: ADME, organism-based, Muscle tissue; settings: in vivo, 0.5 h
Brain = assay: Biodistribution in Balb/c mouse brain at 1.37 MBq, iv up to 30 mins by gamma counter; type: ADME, organism-based; settings: in vivo, 0.5 h
[9] = Stability of the compound in PBS at pH 7.4 after 48 hrs; type: physicochemical; settings: buffer, pH 7.4, 48 h
[10] = Stability in PBS at pH 7.4 assessed as deiodination of compound after 48 hrs; type: physicochemical; settings: buffer, pH 7.4, 48 h
Thyroid gland [11] = assay: Drug uptake in NCr nude mouse thyroid xenografted with human LNCAP cells at 37 MBq, iv measured 24 hrs post injection by gamma counting; type: ADME, organism-based; settings: in vivo
How it was run: (§1)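 Male NCr nude mice bearing LNCap tumours (PSMA-expressing) received 37 MBq of the radioiodinated PSMA-TAAG conjugate via the tail vein. Distribution was followed by scintigraphic imaging at 2 h and 24 h post-injection, with a fused scintigraphic-CT image taken at 23 h.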

[12] = Drug uptake in NCr nude mouse tumor xenografted with human LNCAP cells at 0.63 MBq, iv measured 1 hrs post injection by gamma counting; type: ADME, organism-based, Neoplasm; settings: in vivo
[13] = Drug uptake in NCr nude mouse tumor xenografted with human LNCAP cells measured 1 hr post injection in presence of PSMA inhibition PMPA; type: ADME, Neoplasm; settings: tumor (human LNCaP xenograft), with PMPA (PSMA inhibitor), amount not stated, read-out: Drug uptake
[14] = Drug uptake in NCr nude mouse tumor xenografted with human LNCAP cells at 0.63 MBq, iv measured 23 hrs post injection by gamma counting; type: ADME, organism-based, Neoplasm; settings: in vivo
Thyroid gland [15] = assay: Drug uptake in NCr nude mouse thyroid xenografted with human LNCAP cells at 0.63 MBq, iv measured 23 hrs post injection by gamma counting; type: ADME, organism-based; settings: in vivo
Kidney [16] = assay: Drug uptake in NCr nude mouse kidney xenografted with human LNCAP cells at 37 MBq, iv measured 2 hrs post injection by gamma counting; type: ADME, organism-based; settings: in vivo; how it was run: as §1
Urinary bladder [17] = assay: Drug uptake in NCr nude mouse bladder xenografted with human LNCAP cells at 37 MBq, iv measured 2 hrs post injection by gamma counting; type: ADME, organism-based; settings: in vivo; how it was run: as §1
[18] = Drug uptake in NCr nude mouse tumor xenografted with human LNCAP cells at 37 MBq, iv measured 2 hrs post injection by gamma counting; type: ADME, organism-based, Neoplasm; settings: in vivo; how it was run: as §1
[19] = Drug uptake in NCr nude mouse tumor xenografted with human LNCAP cells at 37 MBq, iv measured 24 hrs post injection by gamma counting; type: ADME, organism-based, Neoplasm; settings: in vivo; how it was run: as §1

- logD [1]: 0.07
Compound: O=C(O)c1ccc(I)cc1

- Drug uptake (Blood): Not Active
- Drug uptake (Heart): Not Active
- Drug uptake (Lung): Not Active
- Drug uptake (Liver): Not Active
- Drug uptake (Spleen): Not Active
- Drug uptake (Kidney [2]): Not Active
- Drug uptake (Mus musculus [3]): Not Active
- Drug uptake (Stomach): Not Active
- Drug uptake (Mus musculus [4]): Not Active
- Drug uptake (Mus musculus [5]): Not Active
- Drug uptake (Urinary bladder [6]): Active
- Drug uptake (Thyroid gland [7]): Not Active
- Drug uptake (Bone): Not Active
- Drug uptake (Mus musculus [8]): Not Active
- Drug uptake (Brain): Not Active
- Stability [9]: Stable
- Stability [10]: Stable
- logD [1]: -2.58
Compound: O=C(O)Cn1cc([123I])nn1

- Drug uptake (Thyroid gland [11]): Active
- Drug uptake [12]: 20 % ID/g
- tissue uptake at 1 h [13]: < 2 %ID/g
- Drug uptake [14]: 15 % ID/g
- Drug uptake (Thyroid gland [15]): 10 % ID/g
- logD [1]: -3.23
- Drug uptake (Kidney [16]): Active
- Drug uptake (Urinary bladder [17]): Active
- Drug uptake [18]: Active
- Drug uptake [19]: Active
Compound: O=C(O)CC[C@H](NC(=O)N[C@@H](CCCCNC(=O)Cn1cc([123I])nn1)C(=O)O)C(=O)O

From ChEMBL document CHEMBL2062420, “Triazole Appending Agent (TAAG): A New Synthon for Preparing Iodine-Based Molecular Imaging and Radiotherapy Agents” (ACS Med Chem Lett, 2012)
